Laboratory results published in ChEMBL document CHEMBL2062386, “Discovery of LFF571: an investigational agent for Clostridium difficile infection” (J Med Chem, 2012).
≈ marks a conversion by molar mass, not a printed value.

Experiments:
Format in all cases: functional
Enterococcus faecium = test: Antibacterial activity against Enterococcus faecium 7130724 by broth microdilution method
Enterococcus faecalis [1] = test: Antibacterial activity against Enterococcus faecalis ATCC 29212 by broth microdilution method
Outline: (§1)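 Broth microdilution MICs were run per CLSI M07-A8 (2009). The strain panel included C. difficile ATCC 43255, E. faecalis ATCC 29212 and S. pyogenes ATCC BAA-595.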

Staphylococcus aureus [2] = test: Antibacterial activity against Staphylococcus aureus A4.018 by broth microdilution method
Streptococcus pyogenes = test: Antibacterial activity against Streptococcus pyogenes ATCC BAA-595 by broth microdilution method; outline: as §1
[3] = Antibacterial activity against Clostridium difficile ATCC 43255 by broth microdilution method; conditions: Clostridioides difficile; outline: as §1
Escherichia coli = test: Inhibition of protein synthesis in Escherichia coli S30 extract at 2 uM after 75 mins by luciferase based luminescence assay relative to GE2270A
Staphylococcus aureus [4] = test: Antibacterial activity against Staphylococcus aureus ATCC 49951 infected in CD1 mouse assessed as mouse survival up to 5 days; conditions: ATCC 49951, 120 h
Outline: (§2)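 Female CD1 mice (21–25 g) were infected ip with 1 × 10^8 CFU/mouse, 10–100× the minimal lethal dose. E. faecalis NB04025 was given in 50% rat fecal extract and S. aureus ATCC 49951 in 0.9% NaCl. Compound was given by iv tail-vein bolus at 1 and 5 h post-inoculation, at several dose levels (6 mice/group). ED50 with 95% CI was derived by probit analysis of day-5 survival.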

Enterococcus faecalis [5] = test: Antibacterial activity against Enterococcus faecalis NB04025 infected in CD1 mouse assessed as mouse survival up to 5 days; conditions: NB04025, 120 h; outline: as §2

`CNC(=O)C[C@@H]1NC(=O)c2csc(n2)-c2ccc(-c3nc(N(CC(CC(=O)O)OC)C(=O)O[C@H]4CC[C@H](C(=O)O)CC4)cs3)nc2-c2csc(n2)-c2csc(n2)[C@H]([C@@H](O)c2ccccc2)NC(=O)CNC(=O)c2nc(sc2COC)[C@H](C(C)C)NC(=O)c2nc1sc2C` (some centres undefined) gave an MIC (Enterococcus faecium) of 1 µg/mL (≈ 0.723 µM), an MIC (Enterococcus faecalis [1]) of 1 µg/mL (≈ 0.723 µM) and an MIC (Staphylococcus aureus [2]) of 1 µg/mL (≈ 0.723 µM). For the same compound, the MIC (Streptococcus pyogenes) was 4 µg/mL (≈ 2.89 µM), the MIC [3] was 0.06 µg/mL (≈ 0.0434 µM) and the inhibition at 2 µM (Escherichia coli) was 67%.

In the case of `CNC(=O)C[C@@H]1NC(=O)c2csc(n2)-c2ccc(-c3nc(N(CCCCC(=O)O)C(=O)OCc4ccc(C(=O)O)cn4)cs3)nc2-c2csc(n2)-c2csc(n2)[C@H]([C@@H](O)c2ccccc2)NC(=O)CNC(=O)c2nc(sc2COC)[C@H](C(C)C)NC(=O)c2nc1sc2C`, the MIC (Enterococcus faecium) is reported as 1 µg/mL (≈ 0.727 µM), the MIC (Enterococcus faecalis [1]) is reported as 1 µg/mL (≈ 0.727 µM) and the MIC (Staphylococcus aureus [2]) is reported as 2 µg/mL (≈ 1.45 µM). It also gave an MIC (Streptococcus pyogenes) of 4 µg/mL (≈ 2.91 µM), an MIC [3] of 0.125 µg/mL (≈ 0.0909 µM) and an inhibition at 2 µM (Escherichia coli) of 67%.

For `CNC(=O)C[C@@H]1NC(=O)c2csc(n2)-c2ccc(-c3nc(NC(=O)N4C[C@H](CCC(=O)O)C[C@H](CCC(=O)O)C4)cs3)nc2-c2csc(n2)-c2csc(n2)[C@H]([C@@H](O)c2ccccc2)NC(=O)CNC(=O)c2nc(sc2COC)[C@H](C(C)C)NC(=O)c2nc1sc2C`, the MIC (Enterococcus faecium) was 4 µg/mL (≈ 2.96 µM), the MIC (Enterococcus faecalis [1]) was 2 µg/mL (≈ 1.48 µM) and the MIC (Staphylococcus aureus [2]) was 4 µg/mL (≈ 2.96 µM). For the same compound, the MIC (Streptococcus pyogenes) was 4 µg/mL (≈ 2.96 µM), the MIC [3] was 0.25 µg/mL (≈ 0.185 µM) and the inhibition at 2 µM (Escherichia coli) was 30%.

Work on `CNC(=O)C[C@@H]1NC(=O)c2csc(n2)-c2ccc(-c3nc(N(CCCCC(=O)O)C(=O)OC4CC(C(=O)O)C4)cs3)nc2-c2csc(n2)-c2csc(n2)[C@H]([C@@H](O)c2ccccc2)NC(=O)CNC(=O)c2nc(sc2COC)[C@H](C(C)C)NC(=O)c2nc1sc2C` (some centres undefined) yielded an MIC (Enterococcus faecium) of 0.25 µg/mL (≈ 0.187 µM), an MIC (Enterococcus faecalis [1]) of 0.25 µg/mL (≈ 0.187 µM) and an MIC (Staphylococcus aureus [2]) of 0.5 µg/mL (≈ 0.374 µM). The MIC (Streptococcus pyogenes) was 2 µg/mL (≈ 1.49 µM), the MIC [3] was 0.03 µg/mL (≈ 0.0224 µM) and the inhibition at 2 µM (Escherichia coli) was 67%.

With `CNC(=O)C[C@@H]1NC(=O)c2csc(n2)-c2ccc(-c3nc(N(CCCCC(=O)O)C(=O)NCCCC(=O)O)cs3)nc2-c2csc(n2)-c2csc(n2)[C@H]([C@@H](O)c2ccccc2)NC(=O)CNC(=O)c2nc(sc2COC)[C@H](C(C)C)NC(=O)c2nc1sc2C` the MIC (Enterococcus faecium) was over 32 µg/mL, the MIC (Enterococcus faecalis [1]) was over 32 µg/mL and the MIC (Staphylococcus aureus [2]) was 32 µg/mL (≈ 24.1 µM). For the same compound, the MIC (Streptococcus pyogenes) was over 32 µg/mL, the MIC [3] was 4 µg/mL (≈ 3.02 µM) and the inhibition at 2 µM (Escherichia coli) was 30%.

Compound `CNC(=O)C[C@@H]1NC(=O)c2csc(n2)-c2ccc(-c3nc(N(CCCC(=O)O)C(=O)CCCCC(=O)O)cs3)nc2-c2csc(n2)-c2csc(n2)[C@H]([C@@H](O)c2ccccc2)NC(=O)CNC(=O)c2nc(sc2COC)[C@H](C(C)C)NC(=O)c2nc1sc2C` has an MIC (Enterococcus faecium) of 32 µg/mL (≈ 24.4 µM), an MIC (Enterococcus faecalis [1]) of 32 µg/mL (≈ 24.4 µM) and an MIC (Staphylococcus aureus [2]) of 16 µg/mL (≈ 12.2 µM). It also gave an MIC (Streptococcus pyogenes) of over 32 µg/mL, an MIC [3] of 2 µg/mL (≈ 1.53 µM) and an inhibition at 2 µM (Escherichia coli) of 30%.

Compound `CNC(=O)C[C@@H]1NC(=O)c2csc(n2)-c2ccc(-c3nc(N(CCCC(=O)O)C(=O)O[C@H]4CC[C@H](C(=O)O)CC4)cs3)nc2-c2csc(n2)-c2csc(n2)[C@H]([C@@H](O)c2ccccc2)NC(=O)CNC(=O)c2nc(sc2COC)[C@H](C(C)C)NC(=O)c2nc1sc2C` has an MIC (Enterococcus faecium) of 0.06 µg/mL (≈ 0.0444 µM), an MIC (Enterococcus faecalis [1]) of under 0.06 µg/mL and an MIC (Staphylococcus aureus [2]) of 0.25 µg/mL (≈ 0.185 µM). The MIC (Streptococcus pyogenes) was 1 µg/mL (≈ 0.739 µM), the MIC [3] was 0.06 µg/mL (≈ 0.0444 µM) and the inhibition at 2 µM (Escherichia coli) was 67%. It also gave an ED50 (Staphylococcus aureus [4]) of 2.6 mg/kg and an ED50 (Enterococcus faecalis [5]) of 2.2 mg/kg.
